# Reference: ChEMBL document CHEMBL1177662, “Anti-influenza activity of phenethylphenylphthalimide analogs derived from thalidomide” (Bioorg Med Chem, 2010)
# The source made the active and inactive calls. No cut-off for these calls is given here.
# How the values were obtained:
# [1] = target: Polymerase acidic protein (Influenza A virus (A/Puerto Rico/8/1934(H1N1))) (UniProt P03433); test: Inhibition of Influenza A (A/PR/8/34/ (H1N1)) RNA polymerase acidin protein endonuclease PA domain assessed as M13mp18 ss DNA at 10 uM
# In short: (§1)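 Recombinant His-tagged PA N-terminal endonuclease domain (residues 1–220), expressed in E. coli and purified by Ni-agarose and anion exchange. 0.35 μg (about 0.1 μM final) in 100 μl buffer at pH 7.3, with 1 μg M13mp18 circular ssDNA substrate and compound at 1 or 10 μM. A no-enzyme control was included. Digestion read by agarose electrophoresis with ethidium bromide staining.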
# [2] = target: Polymerase acidic protein (Influenza A virus (A/Puerto Rico/8/1934(H1N1))) (UniProt P03433); test: Inhibition of Influenza A (A/PR/8/34/ (H1N1)) RNA polymerase acidin protein endonuclease PA domain assessed as M13mp18 ss DNA at 1 uM; in short: as §1
# Influenza A virus = test: Antiviral activity against Influenza A (A/PR/8/34/ (H1N1)) infected in MDCK cells assessed as inhibition of virus-induced cell death; assay type: functional, organism-based; conditions: A/Puerto Rico/8/1934(H1N1)
# In short: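 Confluent MDCK monolayers (MEM, 10% FBS, 37 °C). Compound (0.63–80 μM, DMSO vehicle) premixed with 100 TCID50 H1N1 PR8 plus trypsin for 30 min at 37 °C, then added to PBS-washed cells. Incubated 4 days at 34 °C, 5% CO2. Formaldehyde-fixed, naphthol blue black stain, OD630 read. Viability scaled to mock (100%) and virus-only (0%) wells. Triplicate; EC50 estimated from dose–response curve.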
# [3] = Cytotoxicity against dog MDCK cells; assay type: cell-based, Canis lupus familiaris
# In short: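 Confluent MDCK monolayers (MEM, 10% FBS, 37 °C) exposed without virus to compound (0.63–80 μM, DMSO vehicle), premixed with trypsin 30 min at 37 °C. Incubated 4 days at 34 °C, 5% CO2. Formaldehyde fixation, naphthol blue black staining of viable cells, OD630 read. Triplicate; CC50 estimated from dose–response curve.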
SMILES,inhibition [1],inhibition [2],EC50 (Influenza A virus) [µM],CC50 [3] [µM]
O=C1c2ccccc2C(=O)N1c1ccc(CCc2ccccc2)cc1,inactive,inactive,–,–
COc1ccc(CCc2ccc(N3C(=O)c4c(Cl)c(Cl)c(Cl)c(Cl)c4C3=O)cc2)cc1OC,inactive,inactive,–,–
O=C1c2ccccc2C(=O)N1c1ccc(/C=C/c2ccc(O)c(O)c2)cc1,inactive,inactive,–,–
O=C1c2c(Cl)c(Cl)c(Cl)c(Cl)c2C(=O)N1c1cccc(/C=C/c2ccc(O)c(O)c2)c1,inactive,inactive,–,–
O=C1c2c(Cl)c(Cl)c(Cl)c(Cl)c2C(=O)N1c1cccc(CCc2cccc(O)c2)c1,inactive,inactive,–,–
O=C1c2c(Cl)c(Cl)c(Cl)c(Cl)c2C(=O)N1c1ccccc1CCc1ccc(O)c(O)c1,inactive,inactive,–,–
O=C1c2c(Cl)c(Cl)c(Cl)c(Cl)c2C(=O)N1c1cccc(/C=C\c2ccccc2)c1,inactive,inactive,–,–
O=C1c2ccccc2C(=O)N1c1ccc(/C=C/c2ccccc2)cc1,inactive,inactive,–,–
COc1ccc(CCc2ccc(N3C(=O)c4ccccc4C3=O)cc2)cc1OC,inactive,inactive,–,–
COc1ccc(/C=C/c2ccc(N3C(=O)c4c(Cl)c(Cl)c(Cl)c(Cl)c4C3=O)cc2)cc1OC,inactive,inactive,–,–
O=C1c2ccccc2C(=O)N1c1ccccc1CCc1ccc(O)c(O)c1,Active,inactive,48,> 80
COc1ccc(CCc2ccc(N3C(=O)c4ccccc4C3=O)cc2)cc1,inactive,inactive,–,–
COc1ccc(CCc2cccc(N3C(=O)c4c(Cl)c(Cl)c(Cl)c(Cl)c4C3=O)c2)cc1,inactive,inactive,–,–
O=C1c2c(Cl)c(Cl)c(Cl)c(Cl)c2C(=O)N1c1ccc(/C=C\c2ccccc2)cc1,inactive,inactive,–,–
O=C1c2c(Cl)c(Cl)c(Cl)c(Cl)c2C(=O)N1c1ccc(CCc2ccc(O)cc2)cc1,inactive,inactive,–,–
O=C1c2c(Cl)c(Cl)c(Cl)c(Cl)c2C(=O)N1c1ccc(CCc2ccccc2)cc1,inactive,inactive,–,–
O=C1c2c(Cl)c(Cl)c(Cl)c(Cl)c2C(=O)N1c1cccc(CCc2ccc(O)cc2)c1,inactive,inactive,–,–
O=C1c2c(Cl)c(Cl)c(Cl)c(Cl)c2C(=O)N1c1ccc(CCc2ccc(O)c(O)c2)cc1,inactive,inactive,24,> 80
COc1cccc(CCc2ccc(N3C(=O)c4c(Cl)c(Cl)c(Cl)c(Cl)c4C3=O)cc2)c1,inactive,inactive,–,–

SMILES,inhibition [1],inhibition [2],EC50 (Influenza A virus) [µM],CC50 [3] [µM]
O=C1c2c(Cl)c(Cl)c(Cl)c(Cl)c2C(=O)N1c1cccc(CCc2ccccc2)c1,inactive,inactive,–,–
COc1cccc(CCc2ccc(N3C(=O)c4ccccc4C3=O)cc2)c1,inactive,inactive,–,–
O=C1c2ccccc2C(=O)N1c1cccc(CCc2ccc(O)c(O)c2)c1,Active,inactive,26,–
COc1ccc(/C=C/c2cccc(N3C(=O)c4c(Cl)c(Cl)c(Cl)c(Cl)c4C3=O)c2)cc1OC,inactive,inactive,–,–
COc1ccc(CCc2ccccc2N2C(=O)c3ccccc3C2=O)cc1OC,inactive,–,> 80,> 80
O=C1c2c(Cl)c(Cl)c(Cl)c(Cl)c2C(=O)N1c1ccc(/C=C/c2ccccc2)cc1,inactive,inactive,–,–
COc1ccc(CCc2cccc(N3C(=O)c4ccccc4C3=O)c2)cc1OC,inactive,inactive,–,–
COc1cccc(CCc2cccc(N3C(=O)c4c(Cl)c(Cl)c(Cl)c(Cl)c4C3=O)c2)c1,inactive,inactive,–,–
O=C1c2c(Cl)c(Cl)c(Cl)c(Cl)c2C(=O)N1c1cccc(/C=C/c2ccccc2)c1,inactive,inactive,–,–
COc1ccc(CCc2ccc(N3C(=O)c4c(Cl)c(Cl)c(Cl)c(Cl)c4C3=O)cc2)cc1,inactive,inactive,–,–
O=C1c2ccccc2C(=O)N1c1ccc(CCc2ccc(O)cc2)cc1,inactive,inactive,–,–
COc1ccc(CCc2ccccc2N2C(=O)c3c(Cl)c(Cl)c(Cl)c(Cl)c3C2=O)cc1OC,inactive,inactive,–,–
O=C1c2c(Cl)c(Cl)c(Cl)c(Cl)c2C(=O)N1c1ccccc1CCc1ccccc1,inactive,inactive,–,–
O=C1c2ccccc2C(=O)N1c1ccccc1CCc1ccccc1,inactive,inactive,–,–
COc1ccc(CCc2cccc(N3C(=O)c4c(Cl)c(Cl)c(Cl)c(Cl)c4C3=O)c2)cc1OC,inactive,inactive,–,–
O=C1c2c(Cl)c(Cl)c(Cl)c(Cl)c2C(=O)N1c1ccc(CCc2cccc(O)c2)cc1,inactive,inactive,–,–
O=C1c2ccccc2C(=O)N1c1ccc(CCc2cccc(O)c2)cc1,inactive,inactive,> 80,> 80
O=C1c2c(Cl)c(Cl)c(Cl)c(Cl)c2C(=O)N1c1cccc(CCc2ccc(O)c(O)c2)c1,inactive,inactive,> 80,44
